Compounds with a hit are over-represented: about 2.1% of the library has one in this group of screens.
F508del corr = CFTR F508del correction in bronchial cells; AID 720511; activity (quench increase), % at 7.58 µM; CFBE cells, YFP halide quenching; stimulated with forskolin plus potentiator P3; % fluorescence drop versus neutral controls; actives 0.36% (n = 350,000);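 active means mean added fluorescence quench of at least 8% versus neutral control, with both replicates also reaching 8%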;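 further: cells transiently co-express mutant CFTR-F508del with the halide-sensitive YFP; corrector assay measuring rescue of mutant channel to the surface after 24 h compound exposure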
MC4R antag cAMP = antagonists of human melanocortin 4 receptor (MC4R); P32245; MC4R-expressing cells, MTII-stimulated cAMP, LANCE TR-FRET; inhibition, % at 6.5 µM; actives 0.48% (n = 360,000); AID 540295;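 active means inhibition above its plate's cutoff, the mean of tested wells on that plate plus 3 SD, cut at about 29% in these data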
Target sequence (P32245 whole entry, looked up): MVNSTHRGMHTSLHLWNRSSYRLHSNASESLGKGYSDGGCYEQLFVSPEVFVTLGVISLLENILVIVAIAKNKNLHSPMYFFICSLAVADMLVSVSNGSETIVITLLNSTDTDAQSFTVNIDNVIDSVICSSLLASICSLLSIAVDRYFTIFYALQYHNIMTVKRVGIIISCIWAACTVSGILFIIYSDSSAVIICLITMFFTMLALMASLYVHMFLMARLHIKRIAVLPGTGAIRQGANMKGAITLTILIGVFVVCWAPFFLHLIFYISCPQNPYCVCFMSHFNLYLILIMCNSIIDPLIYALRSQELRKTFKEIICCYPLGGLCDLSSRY
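Assay system: U2OS-MC4R stable cell line; Also added: Melanotan II; Technique: Eu-cAMP/anti-cAMP TR-FRET, emission 671 nm; Times: 30-min compound, 1-h challenge, 1-h detection, room temperature.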
MC4R ag barr = human MC4R agonism via beta-arrestin; actives 0.98% (n = 360,000); AID 540308; U2OS MC4R beta-arrestin complementation, luminescence; percent of melanotan II response, DMSO zero; P32245; activation, % at 8.9 µM;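 active means activation above a per-plate cutoff, the mean activation of sample wells on that plate plus 3 SD, cut at about 8% in these data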
SMARCA2 activ = SMARCA2 function activation, primary screen. activation, % at 9.1 µM. AID 652017. actives 1% (n = 370,000). MG213 cells, MMTV-luciferase reporter, dexamethasone, overnight; in the data active means activation above about 7.8%
Each line names hits and unclear results; the compound was inactive in the other large screens.

COc1ccc2c3c(n(C)c2c1)[C@H](CO)N(Cc1ccccc1Cl)CC31CCN(C(=O)CN(C)C)CC1	none (no result: MC4R antag cAMP, MC4R ag barr, SMARCA2 activ)
N#C/C(=C\c1ccc(Cl)cc1)c1nc2ccccc2o1	MC4R ag barr 8.9 (no result: F508del corr)
CCOC(=O)c1c(NC(=O)Cn2cc([N+](=O)[O-])cn2)sc2c1CCC2	MC4R ag barr 9.3 (no result: F508del corr)
Oc1ccccc1/C=N/n1c2ccccc2c2ccccc21	MC4R ag barr 9.2
C[C@H]1CN([C@@H](C)CO)C(=O)Cc2cc(NC(=O)Nc3ccc(F)cc3)ccc2O[C@H]1CN(C)C(=O)Nc1ccccc1	none (no result: MC4R antag cAMP, MC4R ag barr, SMARCA2 activ)
COC(=O)c1ccc2[nH]c(C)cc(=O)c2c1	none (no result: F508del corr)
Cc1ccc2nc(-c3ccc(NC(=O)COC(=O)c4ccc(Br)o4)cc3)sc2c1	SMARCA2 activ 9.3 (no result: F508del corr)
CC(Nc1nc(-c2ccc3c(c2)NC(=O)CO3)cs1)c1ccccc1 (configuration not stated)	none (no result: F508del corr)
COc1ccccc1Cc1c(-c2cccc(Cl)c2)nc2ccc(Cl)cn12	none (no result: MC4R antag cAMP, MC4R ag barr)
c1ccc(-c2cn3ccccc3n2)cc1	SMARCA2 activ 7.9
CCOC(=O)c1ccc(NC(=O)C2CC3CCC2C3)cc1 (configuration not stated)	SMARCA2 activ 7.9
COc1ccccc1C(=O)Nc1nnc(SCC(=O)Nc2ccc3c(c2)oc2ccccc23)s1	SMARCA2 activ 13 (no result: F508del corr)
Clc1ccc(Sc2oc(/C=N/n3cnnc3)cc2Br)cc1	none (no result: F508del corr)
COc1ccc(NC(=O)CCC(=O)OCc2ccc(C(=O)Oc3ccc(Cl)cc3)cc2)cc1	none (no result: F508del corr)
O=C(CNc1ccc2ccccc2c1)N/N=C/c1ccc([N+](=O)[O-])o1	MC4R ag barr 11
CO[C@@H]1CN(C)C(=O)c2cc(NS(=O)(=O)c3ccc(Oc4ccccc4)cc3)ccc2OC[C@H](C)NC[C@@H]1C	none (no result: MC4R antag cAMP, MC4R ag barr, SMARCA2 activ)
Cc1sc2nc(CN3CCCC3)nc(NCc3ccncc3)c2c1C	none
COc1ccc(-c2cc(=O)[nH][nH]2)cc1	none (no result: F508del corr)
CCN(C(=O)COC(=O)/C=C/c1c(C)nn(-c2ccccc2)c1C)c1c(N)n(Cc2ccccc2)c(=O)[nH]c1=O	F508del corr 10
O=C(CCC(=O)OCc1ccc(C(=O)Oc2ccc(Cl)cc2)cc1)Nc1ccccc1	MC4R ag barr 9.6 (no result: F508del corr)
C[C@@H](NC(=O)C[C@H]1C[C@@H]2c3cc(NC(=O)NC4CCCC4)ccc3O[C@@H]2[C@@H](CO)O1)c1ccccc1	none (no result: MC4R antag cAMP, MC4R ag barr, SMARCA2 activ)
COc1ccc2[nH]c3c(=O)n(/N=C/[C@H]4C(C)C=C(C)CC4C)c(=O)[nH]c3c2c1 (some centres not stated)	MC4R ag barr 8.3
Cc1ccc(-c2ccc([C@H]3[C@@H](CO)N4CCCCN(C(=O)Nc5cccc(F)c5)C[C@H]34)cc2)cc1	F508del corr 8.0 (no result: MC4R antag cAMP, MC4R ag barr, SMARCA2 activ)
O=C(NC(=S)NCc1ccccc1)c1ccccc1F	none (no result: F508del corr)
C/C=C/CSc1nc2c(c(=O)[nH]c(=O)n2C)n1Cc1ccc(C)cc1	MC4R ag barr 8.9
C=CCN=c1scc(C)n1/N=C/c1ccc(O)c(O)c1	F508del corr 10.6
C/C(=N\Nc1ncnc2sc(C)c(C)c12)c1ccccn1	F508del corr 21.4
COc1cccc2c1C(=O)c1c(O)c3c(c(O)c1C2=O)C[C@@](O)(C(=O)CO)C[C@@H]3O[C@H]1C[C@H](N)[C@H](O)[C@H](C)O1	F508del corr 31
C=C1C(=O)[C@]23C[C@H]1CCC2[C@]1(C)CCC[C@@](C)(C(=O)O)C1C[C@@H]3O (some centres not stated)	none (no result: MC4R antag cAMP, MC4R ag barr)
O=C(N/N=C/c1ccc(O)cc1)c1[nH]c2ccc(Br)cc2c1-c1ccccc1	F508del corr 10.0
COc1ccc(-c2nc(C#N)c(N3CCc4ccccc4C3)o2)cc1OC	MC4R ag barr 12 (no result: F508del corr)
C[C@H]1CN([C@@H](C)CO)C(=O)c2ccccc2-c2ccccc2CO[C@H]1CN(C)C(=O)Nc1ccccc1	none (no result: MC4R antag cAMP, MC4R ag barr, SMARCA2 activ)
CC(=O)Oc1cccc(N2C(=O)c3ccc(C(=O)Nc4c[nH]c(=O)[nH]c4=O)cc3C2=O)c1	MC4R antag cAMP 42 (no result: F508del corr, SMARCA2 activ)
Cc1ccc(NC(=O)/C=C/C(=O)O)c([N+](=O)[O-])c1	SMARCA2 activ 7.8 (no result: F508del corr)
C/C=C/c1ccc([C@@H]2[C@H](CO)N(C(=O)CC)C23CN(CCC(F)(F)F)C3)cc1	none (no result: MC4R antag cAMP, MC4R ag barr, SMARCA2 activ)
CCCNC(=O)c1ccc2c(=O)c(O)c(-c3cccc(Br)c3)[nH]c2c1	F508del corr 8.4
COc1ccc(S(=O)(=O)Nc2ccc3c(c2)CC(=O)N([C@@H](C)CO)C[C@H](C)[C@@H](CN(C)Cc2ccc4c(c2)OCO4)O3)cc1	none (no result: MC4R antag cAMP, MC4R ag barr, SMARCA2 activ)
COCC(=O)N(C)C[C@H]1Oc2ncc(-c3ccc(C)cc3)cc2C(=O)N([C@H](C)CO)C[C@H]1C	none (no result: MC4R antag cAMP, MC4R ag barr, SMARCA2 activ)
Cc1ccc(NC(=O)C2(C)CCN2C2Cc3ccccc3C2)cc1 (configuration not stated)	MC4R ag barr 8.4
COC(=O)c1ccc(N2NC(=O)/C(=C/c3cc(OC)c(O)c(OC)c3)C2=O)cc1	none
COc1ccc(/C=N\NC(=O)COc2ccc(C(C)(C)C)cc2)cc1Cn1nc(C)cc1C	MC4R ag barr 22 (no result: F508del corr)
C[C@@H]1CN([C@@H](C)CO)C(=O)c2cc(NC(=O)c3ccncc3)ccc2O[C@H]1CN(C)C(=O)Nc1ccc2c(c1)OCO2	none (no result: MC4R antag cAMP, MC4R ag barr, SMARCA2 activ)
CCC1=NN2C(=N)/C(=C\c3ccc(OCCOc4ccccc4)c(OC)c3)C(=O)N=C2S1	none (no result: MC4R antag cAMP, MC4R ag barr)
CCOC(=O)c1c(NC(=O)Cn2nc(C(=O)O)c3ccccc3c2=O)sc(C)c1C	MC4R ag barr 9.0
CC(C)C1C(C#N)=C(N)Oc2n[nH]c(-c3cccs3)c21 (configuration not stated)	none (no result: F508del corr)
CNc1ccc(/C=C/C(=O)c2ccc(C)cc2)cc1[N+](=O)[O-]	none (no result: F508del corr)
COc1cccc2c1C(=O)c1c(O)c3c(c(O)c1C2=O)C[C@@](O)(C(=O)CO)C[C@@H]3OC1CC(N)C(O)C(C)O1 (some centres not stated)	F508del corr 14
CC(C)CN(C(=O)COC(=O)c1cccnc1Cl)c1c(N)n(Cc2ccccc2)c(=O)[nH]c1=O	none
COc1ccccc1N1CCN(c2ncnc3nc[nH]c23)CC1	SMARCA2 activ 7.9
CC(=O)Nc1ccccc1Oc1ccccc1	none
O=C1c2ccccc2C(=O)c2c(NCc3cccnc3)cccc21	none (no result: F508del corr)
Cc1noc(C)c1NC(=O)N[C@H]1C=C[C@H](CC(=O)Nc2ccccc2)O[C@H]1CO	none (no result: MC4R antag cAMP, MC4R ag barr, SMARCA2 activ)
CCOc1ccc(S(=O)(=O)N2CCOCC2)cc1NC(=O)CSCC(=O)Nc1ccc(OC)cc1	F508del corr 20
C[C@H]1CCCCO[C@@H](CN(C)S(=O)(=O)c2ccccc2)[C@@H](C)CN([C@@H](C)CO)C(=O)c2cc(NC(=O)Cc3ccccc3)ccc2O1	none (no result: MC4R antag cAMP, MC4R ag barr, SMARCA2 activ)
Fc1ccc(NC(=S)Nc2ccc(Cl)cc2Cl)cc1	none (no result: F508del corr, MC4R antag cAMP, MC4R ag barr)
O=C(Cc1ccsc1)OCC(=O)c1ccccc1	F508del corr 14
CC(C)(C)c1ccc(OCCC(=O)Nc2ccc(N3CCOCC3)cc2N2CCOCC2)cc1	MC4R ag barr 8.6
CC(SC(=S)N(C)Cc1cccs1)C(=O)O (configuration not stated)	none
CCC(C)[C@H](NC(=O)C1CC(=O)N(c2ccc(OC)cc2)C1)C(=O)NC1CCCC1 (some centres not stated)	SMARCA2 activ 8.0
